Common to all, as to format: functional, cell-based
The subject of assay [1] is HeLa. The experiment in a line: Cytotoxicity against human HeLa cells after 72 hrs by MTT assay. A digest of the protocol: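 HeLa (CCL-2) cervical cancer cells, maintained in DMEM with 10% heat-inactivated FBS, penicillin-streptomycin, 2 mM L-glutamine and non-essential amino acids, plated at 1000 cells/well. Aerobic 72 h exposure at 37 °C, then 3 h MTT; formazan taken up in DMSO, read at 550/690 nm. Viability as % DMSO-only value, ≥3 independent experiments; IC50 by nonlinear regression.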
(Tetrazolium assays rely on reduction of a dye to a coloured formazan, in cell work by metabolically active cells.)

A short description of assay [2]: Cytotoxicity against human GM00637 cells after 72 hrs by MTT assay. The settings on record: GM00637, 72 h. A digest of the protocol:
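Normal human skin fibroblasts GM00637, seeded at 10,000 cells/well and exposed aerobically for 72 h at 37 °C. MTT added for a final 3 h; formazan crystals dissolved in DMSO; absorbance 550 nm with 690 nm reference. Viability relative to DMSO-only control, from at least three independent experiments; IC50 estimated by nonlinear regression of dose-response data.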

For assay [3], the system named is DU-145. The experiment in a line: Cytotoxicity against human DU145 cells after 72 hrs by MTT assay. The settings on record: DU-145, 72 h. A digest of the protocol: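 DU145 prostate cancer cells, grown in RPMI-1640 with 10% heat-inactivated FBS, penicillin-streptomycin and 2 mM L-glutamine, seeded at 2000 cells/well. Treated aerobically for 72 h at 37 °C, then incubated 3 h with MTT. Formazan dissolved in DMSO; A550 read against 690 nm reference. Viability as % of DMSO-only wells, mean of ≥3 independent experiments; IC50 from nonlinear regression of dose-response curves.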

As a reminder, the IC50 is the concentration at which inhibition is half-maximal. A high value points to a need for much substance.

Consider `CC1Cn2c(nc3c2C(=O)C=CC3=O)-c2ccccc21` (stereo not drawn), for which the IC50 in assay [1] was 1490 nM; in assay [2], 1650 nM; in assay [3], 1090 nM.
Take `CC1Cn2c(nc3c2C(=O)C=CC3=O)-c2cccnc21` (stereo not drawn): the values for the IC50 in assay [1], in assay [2] and in assay [3] were 1510 nM, 740 nM and 700 nM, respectively.
As to `CCn1c(-c2ccccc2)nc2c1C(=O)C=CC2=O`, the IC50 was 180 nM in assay [1], 150 nM in assay [2] and 70 nM in assay [3].
As to `CCn1c(-c2cccnc2)nc2c1C(=O)C=CC2=O`, the IC50 was found to be 1500 nM in assay [1], 480 nM in assay [2] and 1270 nM in assay [3].
Take `CC1Cn2c(nc3c2C(=O)C=CC3=O)-c2ccc3ccccc3c21` (stereo not drawn): the IC50 in assay [1] came out at 1170 nM; in assay [2] it was 2440 nM; in assay [3], 780 nM.
On to `CCn1c(-c2ccc3ccccc3c2)nc2c1C(=O)C=CC2=O`, for which the IC50 is 70 nM in assay [1], 40 nM in assay [2] and 60 nM in assay [3].
`CC1Cn2c(nc3ccccc32)-c2ccc3ccccc3c21` (stereo not drawn): the IC50 in assay [1] and in assay [2] was > 10000 nM throughout.
Regarding `CO[C@@]12[C@H](COC(N)=O)C3=C(C(=O)C(C)=C(N)C3=O)N1C[C@@H]1N[C@@H]12` [MITOMYCIN], the IC50 stood at 270 nM in assay [1], 460 nM in assay [2] and 170 nM in assay [3].
